E-selectin induc: induces E-selectin expression in human endothelial cells | AID 686992 | HUVEC E-selectin immunofluorescence imaging; normalized: neutral wells 0, TNF-alpha wells 100 | 260,000 compounds, 0.37% hits | activation, % at 7.58 µM | P16581;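 active = mean E-selectin-positive cell signal at least 10% of the positive control, reached in at least 60% of replicates, without over 20% cell loss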
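Assay system: HUVEC primary endothelial cells. Input: 3,000 HUVEC seeded per well. Doses: one compound dose added by pin transfer. Read-out basis: % PE-positive cells. Benchmarks: TNF-alpha high, DMSO low. Detection: immunofluorescence imaging. Buffer or medium: EGM-2, gelatin.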
ERAP1 inh: ERAP1 (human) enzyme inhibition; Q9NZ08; recombinant ERAP1, Leu-AMC fluorescence, 60 min; inhibition, % at 10.7 µM; 340,000 compounds, 0.15% hits; AID 652197;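 active = mean replicate inhibition of at least 30%, or all replicates individually reaching that 30% level; inactive = mean below 30% and not every replicate reaching it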;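 also: 0% = neutral control wells and 100% = L-leucinethiol positive control wells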
CFTR F508del cor: CFTR F508del correction in bronchial cells. CFBE cells, YFP halide quenching; stimulated with forskolin plus potentiator P3; % fluorescence drop versus neutral controls. 350,000 compounds, 0.36% hits. activity (quench increase), % at 7.58 µM;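 active = mean added fluorescence quench of at least 8% versus neutral control, with both replicates also reaching 8%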;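 also: cells transiently co-express mutant CFTR-F508del with the halide-sensitive YFP; corrector assay measuring rescue of mutant channel to the surface after 24 h compound exposure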
FGF22 binding-1: FGF22 (human) thermal shift binding. activity (Tm shift, normalised), % at 9.99 µM. recombinant FGF22 thermal shift, SYPRO orange fluorescence; percent of sucrose octasulfate shift, DMSO zero. Q9HCT0. 340,000 compounds, 1.5% hits;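 active = mean Tm shift, scaled 0 neutral to 100 positive control, at about 1.3% or above, every replicate too, limit read from the data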
Target sequence (Q9HCT0 whole entry, looked up): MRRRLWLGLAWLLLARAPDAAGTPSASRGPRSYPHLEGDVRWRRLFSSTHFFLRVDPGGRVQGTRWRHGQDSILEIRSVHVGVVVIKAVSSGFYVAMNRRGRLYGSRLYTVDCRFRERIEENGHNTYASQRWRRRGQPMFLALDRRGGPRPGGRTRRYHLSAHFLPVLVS
DENV2 CPE: DENV2-induced cell death inhibition. DENV2-infected cells, cytopathic effect rescue, plate reader. AID 651640. CPE inhibition, % at 9.99 µM. 350,000 compounds, 1.7% hits; in the data active = CPE inhibition above about 20%, passing the limit was not always enough; tested in BHK-21 cells;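 also: 0% = median of neutral control wells and 100% = median of positive control wells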
FGF22 binding-2: binds human FGF22 shifting its melting temperature | shares compounds with FGF22 binding-1 | recombinant FGF22 thermal shift, SYPRO orange fluorescence | thermal shift activity, °C (ΔTm) at 38 µM | 1,000 compounds, 2% hits | AID 720646;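 active = fitted rise in melting shift crosses a set limit at or below the top valid dose tested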
FGF22 TSA: binders of human FGF22 by thermal shift; shares compounds with FGF22 binding-1; Thermal shift assay, SYPRO orange, melting temperature shift; Tm shift (activity), % at 38 µM; 50 tested, under 10 active; AID 743017;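 active = compounds whose fitted dose curve of melting temperature shift rises past a set threshold within the tested doses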
TSA no protein: counter-screen for FGF22 binders: compound-only thermal shift, no protein; 1,000 compounds, 2% hits; shares compounds with FGF22 binding-1; AC50, µM (titrated, usually from 38 µM); compound-only SYPRO orange thermal shift counter-screen;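 active = rising signal whose fitted curve reaches the 0.54 level within the top valid dose, showing a melting point, actives reach about 13 µM in these data; inactive = the rest, including activity in the opposite direction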; also: value is where the raw curve crosses a fixed level and not half-maximal
Active calls of the source: *; i = inactive; ? = inconclusive; . = not tested or not shown; [ ] = remark or other dose. Most compounds without a hit are left out; they make up all but 3.7% or so of the library.

SMILES	E-selectin induc	ERAP1 inh	CFTR F508del cor	FGF22 binding-1	DENV2 CPE	FGF22 binding-2	TSA no protein	others
O=C(N/N=C/c1c[nH]c2ccccc12)c1cccs1	-0.3	2.6	-2.9	2.2*	45.9*	.	i	FGF22 TSA=0.2
O=C(C[C@@H]1CC[C@H](NC(=O)c2ccc3c(c2)OCO3)[C@H](CO)O1)NCc1ccc(Oc2ccccc2)cc1	-0.2	4.5	0.5	16.1*	-0.5	0.343[42 µM]	i
O=C(C1=NN[C@@H]2C(=O)N(c3cccc(F)c3)C(=O)[C@H]12)c1cnccn1	.	-1.0	0.3	0.1	1.8	.	.
NS(=O)(=O)c1ccc(Nc2ccccc2)c([N+](=O)[O-])c1	0.6	1.0	-1.2	-0.2	-3.7	.	.
CC(=O)N1CC2(C1)[C@@H](c1ccc(-c3cccc(F)c3)cc1)[C@@H](CO)N2CC1CCOCC1	-0.3	1.8	0.0	-0.2	-8.1	.	.
COc1cccc2oc3cc(C#CC4(O)CCCCC4)ccc3c(=O)c12	0.9	.	3.3	0.3	-17.0	.	.
COc1ccc(-n2nnnc2/C=C\Nc2ccc(C)cc2)cc1	.	-4.0	-1.5	24.7*	-7.9	0.094	i
Cc1nc(NC(=O)C2CC2)sc1C(=O)Nc1ccccc1Cl	-0.1	0.1	-0.7	1.9*	-0.1	0.081	i
O=C(c1ccc2c(c1)OCO2)N1CC(=O)N2[C@@H](CO)[C@H](c3ccc(C#CCC4CCCC4)cc3)[C@@H]2C1	-0.9	0.8	1.6	1.8*	9.1	-0.027	i
Cc1noc(C)c1S(=O)(=O)Nc1ccc2c(c1)CC(=O)N([C@H](C)CO)C[C@@H](C)[C@H](CN(C)S(C)(=O)=O)O2	0.2	.	-1.8	1.3*	-8.7	-0.038	i
Cc1noc(C)c1NC(=O)N(C)C[C@@H]1Oc2ccc(NC(=O)Cc3ccccc3)cc2CC(=O)N([C@@H](C)CO)C[C@@H]1C	-0.1	-2.2	-3.2	-0.5	13.6	.	.
C[C@@H]1CN([C@@H](C)CO)C(=O)c2cc(C#CC3CC3)cnc2O[C@@H]1CN(C)C(=O)c1ccncc1	3.3	.	1.6	.	.	.	.
CCC(=O)N1[C@H](CO)[C@@H](c2ccccc2)C12CN(Cc1cc(F)ccc1F)C2	-0.1	-1.6	1.5	-0.3	-11.4	.	.
CNC(=O)/C(C#N)=C/c1ccc(-c2ccccc2[N+](=O)[O-])o1	-0.7	-4.3	-0.5	42.0	4.0	.	.
CC(C)(C)c1cc(Cl)ccc1OCCOCCN1CCCC1	1.1	3.4	2.3	0.0	-0.7	.	.
CCC(=O)N1CC2(C1)CN(Cc1cccc(OC)c1)[C@H](CO)c1[nH]c3cc(OC)ccc3c12	-0.3	0.3	1.3	-0.2	3.9	.	.
COc1ccccc1S(=O)(=O)N[C@@H]1CC[C@@H](CCNC(=O)C2CC2)O[C@H]1CO	-0.5	1.0	0.8	-0.1	2.0	.	.
NC(=S)c1ncc(C(F)(F)F)cc1Cl	.	.	0.6	-0.4	12.6	.	.
O=C(Nc1ccc(Cl)cc1)N[C@H]1CC[C@H](CCNC(=O)c2cc(Cl)cc(Cl)c2)O[C@@H]1CO	3.3	-0.4	5.3	2.5*	-11.3	-0.298	i
COc1ccc(/C(=N\Nc2ccccc2C(=O)O)c2ccccc2)cc1	0.0	0.7	-2.4	1.8*	-1.7	0.189	i
O=C(C[C@H]1CC[C@@H]2[C@H](COC[C@H](O)CN2S(=O)(=O)c2cccc(Cl)c2)O1)Nc1ccccc1	0.3	-1.8	-1.9	1.4*	1.9	0.041[42 µM]	i	FGF22 TSA=0.0
COc1ccccc1N1CCN(Cc2ccc(C(=O)O)cc2)CC1	.	-1.8	-0.6	-0.2	0.4	.	.
O=C(NC1CCCCC1)c1ccc(NS(=O)(=O)c2cccc3cccnc23)cc1	2.2	3.0	-2.7	-0.1	4.8	.	.
O=C(C[C@@H]1CC[C@H](NC(=O)c2ccccc2)[C@H](CO)O1)NCCc1ccncc1	-0.4	-0.9	1.9	0.0	-1.9	.	.
CCc1cc(-c2[nH]ncc2-c2ccc3c(c2)OCCO3)c(O)cc1O	.	.	.	.	.	.	.	FGF22 TSA=-0.2
SMILES	E-selectin induc	ERAP1 inh	CFTR F508del cor	FGF22 binding-1	DENV2 CPE	FGF22 binding-2	TSA no protein	others
COc1ccc(C(=O)N2C[C@@H]3[C@H](c4ccccc42)[C@@H](CO)N3Cc2ccccc2)cc1	-0.3	1.0	-2.1	1.3*	-4.1	0.123[42 µM]	i
C[C@H](CO)N1C[C@H](C)[C@@H](CN(C)S(=O)(=O)c2ccc(F)cc2)Oc2ccc(NS(=O)(=O)c3cccs3)cc2CC1=O	-0.1	-2.3	2.9	0.2	2.3	.	.
Cc1ccc(S(=O)(=O)N[C@H]2C=C[C@@H](CC(=O)N3CCc4ccccc4C3)O[C@@H]2CO)cc1	2.4	-1.3	1.1	1.3*	-7.9	-0.004	i
O=C(C[C@H]1CC[C@@H](NS(=O)(=O)c2ccc(F)cc2)[C@H](CO)O1)NCCN1CCCCC1	-1.4	0.0	-0.6	-0.1	?	.	.
Nc1[nH]c(C(=O)c2ccc(Br)cc2)c(-c2ccc(Br)cc2)c1C(=O)NCCc1c[nH]c2ccccc12	0.1	16.4	0.7	0.1	3.1	.	.
O=C(C[C@@H]1C[C@H]2c3cc(NC(=O)C4CCC4)ccc3O[C@H]2[C@@H](CO)O1)NCc1cc(F)ccc1F	-0.3	1.2	-1.9	28.1*	-4.5	-0.028[42 µM]	i
C[C@@H]1CN([C@@H](C)CO)C(=O)c2cc(-c3cccc(F)c3)cnc2O[C@H]1CN(C)C(=O)Nc1cc(F)ccc1F	-0.6	0.4	-4.3	-0.1	-9.9	.	.
CN1C(=O)NC(NS(=O)(=O)c2ccc(N)cc2)(C(F)(F)F)C1=O (stereo unspecified)	7.3	-8.2	-3.5	3.8*	17.5	0.101	i
C[C@H]1CN([C@@H](C)CO)C(=O)c2cccc(NC(=O)Nc3ccc4c(c3)OCO4)c2O[C@H]1CN(C)S(=O)(=O)c1cn(C)cn1	0.0	2.6	4.0	1.6*	3.2	-0.079	i
O=C1COc2ccc(S(=O)(=O)N3CCCC3)cc2N1	.	-4.5	-0.3	1.5*	0.7	0.026	i
CCc1cc(-c2n[nH]c(C)c2-c2ccc3c(c2)OCCO3)c(O)cc1O	.	.	.	.	.	.	.	FGF22 TSA=0.1
Cc1ccc(S(=O)(=O)N[C@H]2C=C[C@H](CC(=O)N3CCc4ccccc4C3)O[C@H]2CO)cc1	1.0	-2.7	-1.2	1.3*	-8.8	0.048[42 µM]	i
Nc1[nH]c(C(=O)c2ccc(Cl)cc2)c(-c2ccc(Br)cc2)c1C(=O)NCCc1c[nH]c2ccccc12	0.8	2.3	-3.0	-0.1	-4.8	.	.
C[C@H](NC(=O)C[C@@H]1CC[C@@H](NC(=O)Nc2ccc3c(c2)OCO3)[C@@H](CO)O1)c1ccccc1	0.6	1.2	0.2	6.9*	1.1	0.068[42 µM]	i

High-throughput results deposited in PubChem by Broad Institute.
